Converted amounts (≈) assume the structure as drawn.
Columns and labels:
[1] = tested on: Mycobacterium kansasii; assay: Antimycobacterial activity against isoniazid resistance Mycobacterium kansasii 225/80 after 7 days by micromethod; assay type: functional; settings: 225/80, 168 h
[2] = tested on: Mycobacterium kansasii; assay: Antimycobacterial activity against isoniazid resistance Mycobacterium kansasii 225/80 after 21 days by micromethod; assay type: functional; settings: 225/80, 504 h
[3] = tested on: Mycobacterium avium; assay: Antimycobacterial activity against isoniazid resistance Mycobacterium avium 330/88 after 21 days by micromethod; assay type: functional; settings: 330/88, 504 h
Summary of the method: (§1)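 Inocula: M. tuberculosis My 331/88 at 10^-3 dilution, M. avium My 330/88 at 10^-5, M. kansasii My 235/80 and clinical isolate 6509/96 at 10^-4. Compounds added in DMSO at 1000 down to 0.5 (twofold series). Read at 14 and 21 days, plus 7 days for M. kansasii. MIC taken as lowest concentration inhibiting growth.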

[4] = tested on: Mycobacterium avium; assay: Antimycobacterial activity against isoniazid resistance Mycobacterium avium 330/88 after 14 days by micromethod; assay type: functional; settings: 330/88, 336 h; summary of the method: as §1
[5] = tested on: Mycobacterium kansasii; assay: Antimycobacterial activity against Mycobacterium kansasii 6509/96 clinical isolate after 21 days by micromethod; assay type: functional; settings: 6509/96, 504 h; summary of the method: as §1
[6] = Selectivity index, ratio of IC50 for human HepG2 cells to MIC for Mycobacterium tuberculosis 331/88 after 14 days; assay type: functional
Summary of the method: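 Cytotoxicity in Hep G2 cells (passage 12), 10,000 cells/well, in MEM with 10% FBS, 1% glutamine and 1% nonessential amino acids. Cells preincubated 24 h, 37 °C, 5% CO2. Compounds in DMSO at eight concentrations in quadruplicate, 24 h. MTS-type reagent added for 1.5 h, A490 read, IC50 taken at 50% viability. SI = this IC50 over the 14-day M. tuberculosis MIC.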

[7] = molecular target: T1, Isocitrate lyase (Mycobacterium tuberculosis) (UniProt P9WKK7); assay: Inhibition of Mycobacterium tuberculosis H37Rv isocitrate lyase expressed in Escherichia coli HB101 at 10 umol/L
T1 sequence (whole entry): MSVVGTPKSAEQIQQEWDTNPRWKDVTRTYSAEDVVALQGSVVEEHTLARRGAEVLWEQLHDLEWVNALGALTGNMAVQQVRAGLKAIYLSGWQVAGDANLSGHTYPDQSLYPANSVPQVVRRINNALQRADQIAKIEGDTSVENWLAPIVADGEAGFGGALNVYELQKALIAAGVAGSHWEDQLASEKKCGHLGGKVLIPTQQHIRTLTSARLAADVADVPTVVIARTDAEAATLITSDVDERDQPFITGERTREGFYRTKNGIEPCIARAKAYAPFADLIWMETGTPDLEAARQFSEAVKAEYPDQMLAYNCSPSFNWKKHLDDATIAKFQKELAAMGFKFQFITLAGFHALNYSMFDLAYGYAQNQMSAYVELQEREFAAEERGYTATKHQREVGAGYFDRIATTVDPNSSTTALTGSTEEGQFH
Summary of the method: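 Isocitrate lyase assayed per Dixon–Kornberg in 96-well format. Buffer: 50 mmol/L KH2PO4, 4 mmol/L MgCl2, 4 mmol/L phenylhydrazine, 12 mmol/L cysteine, pH 7.0. Glyoxylate phenylhydrazone read at 324 nm. Compounds added in DMSO, with DMSO-alone inhibition subtracted.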

[8] = tested on: Mycobacterium kansasii; assay: Antimycobacterial activity against Mycobacterium kansasii 6509/96 clinical isolate after 14 days by micromethod; assay type: functional; settings: 6509/96, 336 h; summary of the method: as §1
[9] = tested on: HepG2; assay: Cytotoxicity against human HepG2 cells after 24 hrs by CellTiter-96 cell viability assay; assay type: functional, cell-based; settings: HepG2, 24 h
Summary of the method: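 Hep G2 human hepatic cells (passage 12), 10,000 per well, grown 24 h at 37 °C, 5% CO2 in MEM with 1% glutamine, 10% FBS and 1% nonessential amino acids. Compounds in DMSO at eight increasing concentrations, quadruplicate, 24 h at 37 °C. Kit reagent added, 1.5 h at 37 °C, absorbance 490 nm. IC50 is the concentration reducing viability to 50% of control.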

[10] = tested on: Mycobacterium tuberculosis; assay: Antimycobacterial activity against Mycobacterium tuberculosis 331/88 after 21 days by micromethod; assay type: functional; settings: 331/88, 504 h; summary of the method: as §1
[11] = tested on: Mycobacterium kansasii; assay: Antimycobacterial activity against Mycobacterium kansasii 6509/96 clinical isolate after 7 days by micromethod; assay type: functional; settings: 6509/96, 168 h; summary of the method: as §1
[12] = tested on: Mycobacterium kansasii; assay: Antimycobacterial activity against isoniazid resistance Mycobacterium kansasii 225/80 after 14 days by micromethod; assay type: functional; settings: 225/80, 336 h
[13] = tested on: Mycobacterium tuberculosis; assay: Antimycobacterial activity against Mycobacterium tuberculosis 331/88 after 14 days by micromethod; assay type: functional; settings: 331/88, 336 h; summary of the method: as §1

Compound	MIC [1]	MIC [2]	MIC [3]	MIC [4]	MIC [5]	Selectivity Index [6]	inhibition [7]	MIC [8]	IC50 [9]	MIC [10]	MIC [11]	MIC [12]	MIC [13]
COc1cc(Cl)ccc1C(=S)Nc1ccc(Cl)cc1O	16 µM (≈ 5.25 µg/mL)	62.5 µM (≈ 20.5 µg/mL)	32 µM (≈ 10.5 µg/mL)	32 µM (≈ 10.5 µg/mL)	32 µM (≈ 10.5 µg/mL)	0.32	10%	32 µM (≈ 10.5 µg/mL)	5.11 µM	32 µM (≈ 10.5 µg/mL)	16 µM (≈ 5.25 µg/mL)	32 µM (≈ 10.5 µg/mL)	16 µM (≈ 5.25 µg/mL)
COc1ccc(Cl)cc1C(=O)Nc1cc(Cl)ccc1O	4 µM (≈ 1.25 µg/mL)	16 µM (≈ 4.99 µg/mL)	125 µM (≈ 39 µg/mL)	125 µM (≈ 39 µg/mL)	16 µM (≈ 4.99 µg/mL)		0%	16 µM (≈ 4.99 µg/mL)		32 µM (≈ 9.99 µg/mL)	8 µM (≈ 2.5 µg/mL)	16 µM (≈ 4.99 µg/mL)	16 µM (≈ 4.99 µg/mL)
COc1ccc(Cl)cc1C(=O)Nc1ccc(C(F)(F)F)cc1O		250 µM (≈ 86.4 µg/mL)	62.5 µM (≈ 21.6 µg/mL)	62.5 µM (≈ 21.6 µg/mL)	250 µM (≈ 86.4 µg/mL)	0.01	2%	250 µM (≈ 86.4 µg/mL)	4.91 µM	500 µM (≈ 173 µg/mL)	250 µM (≈ 86.4 µg/mL)	250 µM (≈ 86.4 µg/mL)	500 µM (≈ 173 µg/mL)
COc1ccc(Cl)cc1C(=O)Nc1cc(C(F)(F)F)ccc1O	32 µM (≈ 11.1 µg/mL)	62.5 µM (≈ 21.6 µg/mL)	125 µM (≈ 43.2 µg/mL)	62.5 µM (≈ 21.6 µg/mL)	125 µM (≈ 43.2 µg/mL)	0.06	0%	125 µM (≈ 43.2 µg/mL)	15.4 µM	250 µM (≈ 86.4 µg/mL)	62.5 µM (≈ 21.6 µg/mL)	62.5 µM (≈ 21.6 µg/mL)	250 µM (≈ 86.4 µg/mL)
COc1cc(Cl)ccc1-c1nc2ccc(Cl)cc2o1	62.5 µM (≈ 18.4 µg/mL)	62.5 µM (≈ 18.4 µg/mL)	62.5 µM (≈ 18.4 µg/mL)	62.5 µM (≈ 18.4 µg/mL)	62.5 µM (≈ 18.4 µg/mL)		0%	62.5 µM (≈ 18.4 µg/mL)		125 µM (≈ 36.8 µg/mL)	62.5 µM (≈ 18.4 µg/mL)	62.5 µM (≈ 18.4 µg/mL)	125 µM (≈ 36.8 µg/mL)
COc1cc(Cl)ccc1-c1nc2ccc(C(F)(F)F)cc2o1		250 µM (≈ 81.9 µg/mL)	125 µM (≈ 41 µg/mL)	125 µM (≈ 41 µg/mL)	250 µM (≈ 81.9 µg/mL)		0%	250 µM (≈ 81.9 µg/mL)		250 µM (≈ 81.9 µg/mL)	250 µM (≈ 81.9 µg/mL)	250 µM (≈ 81.9 µg/mL)	250 µM (≈ 81.9 µg/mL)
COc1ccc(Cl)cc1-c1nc2cc(Cl)ccc2o1	250 µM (≈ 73.5 µg/mL)	250 µM (≈ 73.5 µg/mL)	250 µM (≈ 73.5 µg/mL)	250 µM (≈ 73.5 µg/mL)	250 µM (≈ 73.5 µg/mL)		0%	250 µM (≈ 73.5 µg/mL)		125 µM (≈ 36.8 µg/mL)	250 µM (≈ 73.5 µg/mL)	250 µM (≈ 73.5 µg/mL)	125 µM (≈ 36.8 µg/mL)
COc1ccc(Cl)cc1-c1nc2ccc(C(F)(F)F)cc2o1	250 µM (≈ 81.9 µg/mL)	250 µM (≈ 81.9 µg/mL)	250 µM (≈ 81.9 µg/mL)	250 µM (≈ 81.9 µg/mL)	62.5 µM (≈ 20.5 µg/mL)		0%	62.5 µM (≈ 20.5 µg/mL)		62.5 µM (≈ 20.5 µg/mL)	62.5 µM (≈ 20.5 µg/mL)	250 µM (≈ 81.9 µg/mL)	62.5 µM (≈ 20.5 µg/mL)
COc1cc(Cl)ccc1C(=O)Nc1ccc(C(F)(F)F)cc1OC(=O)c1ccc(Cl)cc1OC		250 µM (≈ 129 µg/mL)	62.5 µM (≈ 32.1 µg/mL)	62.5 µM (≈ 32.1 µg/mL)	250 µM (≈ 129 µg/mL)		8%	250 µM (≈ 129 µg/mL)		250 µM (≈ 129 µg/mL)	250 µM (≈ 129 µg/mL)	250 µM (≈ 129 µg/mL)	250 µM (≈ 129 µg/mL)
NNC(=O)c1ccncc1 [ISONIAZID]	> 250 µM	> 250 µM	> 250 µM	> 250 µM	4 µM (≈ 0.549 µg/mL)			4 µM (≈ 0.549 µg/mL)		0.5 µM (≈ 0.0686 µg/mL)	4 µM (≈ 0.549 µg/mL)	> 250 µM	0.5 µM (≈ 0.0686 µg/mL)
COc1ccc(Cl)cc1C(=O)Nc1ccc(C(F)(F)F)cc1OC(=O)c1cc(Cl)ccc1OC		16 µM (≈ 8.23 µg/mL)	62.5 µM (≈ 32.1 µg/mL)	62.5 µM (≈ 32.1 µg/mL)	8 µM (≈ 4.11 µg/mL)		9%	8 µM (≈ 4.11 µg/mL)		250 µM (≈ 129 µg/mL)	8 µM (≈ 4.11 µg/mL)	8 µM (≈ 4.11 µg/mL)	250 µM (≈ 129 µg/mL)

From ChEMBL document CHEMBL2086304, “Synthesis and in vitro antimycobacterial and isocitrate lyase inhibition properties of novel 2-methoxy-2'-hydroxybenzanilides, their thioxo analogues and benzoxazoles” (Eur J Med Chem, 2012)
